Calls of active or inactive are those of the source. The calls are words filed in the database; no cut-off is given here.
Key:
[1] = test system: Mus musculus; assay: Reduction in body weight in moderately high fat diet-induced obese Y5 receptor-deficient mouse model at 3 mg/kg, po BID 15 days; assay type: functional, organism-based; design: dose 3 mg/kg
[2] = Cmax in Beagle dog at 2 mg/kg, iv; assay type: ADME, organism-based, Canis lupus familiaris; design: dose 2 mg/kg, route intravenous; conditions: in vivo
[3] = test system: Canis familiaris; assay: Cardiotoxicity in Beagle dog assessed as adverse events at 2 mg/kg, iv; assay type: toxicity, organism-based, Canis lupus familiaris; design: dose 2 mg/kg, route intravenous; conditions: in vivo
[4] = test system: Canis familiaris; assay: Cardiotoxicity in Beagle dog assessed as change in mean arterial pressure at 5 mg/kg, iv; assay type: toxicity, organism-based, Canis lupus familiaris, Artery; design: dose 5 mg/kg, route intravenous; conditions: in vivo
[5] = test system: Canis familiaris; assay: Cardiotoxicity in Beagle dog assessed as change in left ventricular systolic pressure at 5 mg/kg, iv; assay type: toxicity, organism-based, Canis lupus familiaris, Heart left ventricle; design: dose 5 mg/kg, route intravenous; conditions: in vivo
[6] = test system: Canis familiaris; assay: Cardiotoxicity in Beagle dog assessed as change in cardiac contractility pressure at 5 mg/kg, iv; assay type: toxicity, organism-based, Canis lupus familiaris, Heart; design: dose 5 mg/kg, route intravenous; conditions: in vivo
[7] = test system: Canis familiaris; assay: Cardiotoxicity in Beagle dog assessed as change in cardiac output pressure at 5 mg/kg, iv; assay type: toxicity, organism-based, Canis lupus familiaris, Heart; design: dose 5 mg/kg, route intravenous; conditions: in vivo
[8] = test system: Canis familiaris; assay: Cardiotoxicity in Beagle dog assessed as change in femoral blood flow at 5 mg/kg, iv; assay type: toxicity, organism-based, Canis lupus familiaris; design: dose 5 mg/kg, route intravenous; conditions: in vivo
[9] = test system: Canis familiaris; assay: Cardiotoxicity in Beagle dog assessed as prolongation of QTc interval at 5 mg/kg, iv; assay type: toxicity, organism-based, Canis lupus familiaris; design: dose 5 mg/kg, route intravenous; conditions: in vivo
[10] = Cmax in Beagle dog at 5 mg/kg, iv; assay type: ADME, organism-based, Canis lupus familiaris; design: dose 5 mg/kg, route intravenous; conditions: in vivo
[11] = test system: Rattus norvegicus; assay: Inhibition of D-[Trp34]NPY-induced acute food intake in Sprague-Dawley rat at 0.3 mg/kg, po pretreated 2 hrs prior to D-[Trp34]NPY challenge measured after 2 hrs; assay type: functional
How it was run: (§1)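 SD rats (10-15 weeks) with stereotaxic third-ventricle cannula, tested ≥1 wk post-surgery in light cycle. Oral dose in 0.5% methylcellulose, then 2 h later D-Trp34NPY 1 µg/0.4 µL in aCSF into third ventricle; food intake over 2 h. Mean ± SEM, n = 5-9; Dunnett's test versus agonist-only group.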

[12] = Octanol-water distribution coefficient, log D at pH 7.4; assay type: physicochemical
[13] = Metabolic stability in rat hepatocytes assessed as hepatic clearance by serum incubation method; assay type: ADME, cell-based, Liver, Hepatocyte
[14] = Plasma concentration in Sprague-Dawley rat at 10 mg/kg, po after 2 hrs; assay type: ADME, organism-based; design: dose 10 mg/kg, route oral
How it was run: (§2)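 Male SD rats (7-10 weeks, 200-400 g) dosed orally at 10 mg/kg in 0.5% methylcellulose; at 2 h aortic blood taken under isoflurane. Plasma, brain homogenate (sonicated in water) and CSF deproteinized with 3-fold ethanol plus internal standard, -20 °C 20 min, centrifuged; LC/MS/MS with relative calibration curve. Mean, n = 2-3.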

[15] = test system: Brain; assay: Drug level in Sprague-Dawley rat brain at 10 mg/kg, po after 2 hrs; assay type: ADME, organism-based; design: dose 10 mg/kg, route oral; conditions: in vivo; how it was run: as §2
[16] = test system: Cerebrospinal fluid; assay: Drug level in Sprague-Dawley rat cerebrospinal fluid at 10 mg/kg, po after 2 hrs; assay type: ADME, organism-based; design: dose 10 mg/kg, route oral; conditions: in vivo, 2 h; how it was run: as §2
[17] = Ratio of drug level from brain to plasma in Sprague-Dawley rat at 10 mg/kg, po after 2 hrs; assay type: ADME, organism-based; design: dose 10 mg/kg, route oral; how it was run: as §2
[18] = target: T1, Neuropeptide Y receptor type 1 (Homo sapiens, UniProt P25929); assay: Binding affinity to human neuropeptide Y1 receptor
T1 sequence (P25929 whole entry): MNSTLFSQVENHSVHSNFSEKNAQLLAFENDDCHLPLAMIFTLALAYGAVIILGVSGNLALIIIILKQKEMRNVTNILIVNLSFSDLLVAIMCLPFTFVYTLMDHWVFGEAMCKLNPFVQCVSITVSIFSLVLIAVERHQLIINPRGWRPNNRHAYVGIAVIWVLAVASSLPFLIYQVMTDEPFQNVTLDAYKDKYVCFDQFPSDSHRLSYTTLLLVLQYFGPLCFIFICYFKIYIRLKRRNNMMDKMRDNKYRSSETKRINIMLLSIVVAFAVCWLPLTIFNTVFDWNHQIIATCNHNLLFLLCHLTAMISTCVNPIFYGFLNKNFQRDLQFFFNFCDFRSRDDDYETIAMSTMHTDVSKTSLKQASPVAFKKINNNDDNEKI

[19] = target: T2, Neuropeptide Y receptor type 2 (Homo sapiens, UniProt P49146); assay: Binding affinity to human neuropeptide Y2 receptor
T2 sequence (P49146 whole entry): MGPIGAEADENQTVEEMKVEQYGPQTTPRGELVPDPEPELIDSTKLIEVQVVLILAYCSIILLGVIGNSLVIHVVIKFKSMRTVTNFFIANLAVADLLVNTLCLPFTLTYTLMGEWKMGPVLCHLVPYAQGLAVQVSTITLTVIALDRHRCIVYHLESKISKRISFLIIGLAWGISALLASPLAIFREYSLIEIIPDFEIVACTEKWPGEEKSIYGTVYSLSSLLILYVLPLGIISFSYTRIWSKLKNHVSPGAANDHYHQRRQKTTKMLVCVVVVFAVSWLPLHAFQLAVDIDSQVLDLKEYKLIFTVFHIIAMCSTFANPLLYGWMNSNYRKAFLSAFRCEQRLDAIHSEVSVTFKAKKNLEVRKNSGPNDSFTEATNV

[20] = target: Neuropeptide Y receptor type 4 (Homo sapiens, UniProt P50391); assay: Binding affinity to human neuropeptide Y4 receptor
[21] = Plasma clearance in Sprague-Dawley rat plasma at 1 mg/kg, iv administered as single dose; assay type: ADME, organism-based; design: dose 1 mg/kg, route intravenous
[22] = Volume of distribution at steady state in Sprague-Dawley rat at 1 mg/kg, iv and 1 mg/kg, po administered as single dose; assay type: ADME, organism-based; conditions: in vivo, read-out: Vdss
[23] = AUC (0 to infinity) in Sprague-Dawley rat at 1 mg/kg, po administered as single dose; assay type: ADME, organism-based; design: time infinity, dose 1 mg/kg, route oral; conditions: plasma
[24] = Cmax in Sprague-Dawley rat at 1 mg/kg, iv and 1 mg/kg, po administered as single dose; assay type: ADME, organism-based; conditions: in vivo
[25] = Plasma clearance in rhesus monkey plasma at 0.3 mg/kg, iv administered as single dose; assay type: ADME, organism-based, Macaca mulatta; design: dose 0.3 mg/kg, route intravenous
[26] = Volume of distribution at steady state in rhesus monkey at 1 mg/kg, po and 0.3 mg/kg, iv administered as single dose; assay type: ADME, organism-based, Macaca mulatta; conditions: in vivo, read-out: Vdss
[27] = AUC (0 to infinity) in rhesus monkey at 1 mg/kg, po administered as single dose; assay type: ADME, organism-based, Macaca mulatta; design: dose 1 mg/kg, route oral, time infinity; conditions: plasma
[28] = Bioavailability in Sprague-Dawley rat at 1 mg/kg, iv and 1 mg/kg, po administered as single dose; assay type: ADME, organism-based; conditions: in vivo
[29] = Cmax in rhesus monkey at 1 mg/kg, po and 0.3 mg/kg, iv administered as single dose; assay type: ADME, organism-based, Macaca mulatta; conditions: in vivo
[30] = Bioavailability in rhesus monkey at 1 mg/kg, po and 0.3 mg/kg, iv administered as single dose; assay type: ADME, organism-based, Macaca mulatta; conditions: in vivo
[31] = test system: Rattus norvegicus; assay: Inhibition of D-[Trp34]NPY-induced acute food intake in Sprague-Dawley rat at 1 mg/kg, po pretreated 2 hrs prior to D-[Trp34]NPY challenge measured after 2 hrs; assay type: functional; how it was run: as §1
[32] = test system: Mus musculus; assay: Reduction in body weight in moderately high fat diet-induced obese C57BL/6J mouse model at 10 mg/kg, po qid for 5 days followed by BID for 15 days; assay type: functional, organism-based; design: dose 10 mg/kg
[33] = test system: Mus musculus; assay: Reduction in body weight in moderately high fat diet-induced obese C57BL/6J mouse model at 3 mg/kg, po qid for 5 days followed by BID for 15 days; assay type: functional, organism-based; design: dose 3 mg/kg
[34] = test system: Rattus norvegicus; assay: Inhibition of D-[Trp34]NPY-induced acute food intake in Sprague-Dawley rat at 0.1 mg/kg, po pretreated 2 hrs prior to D-[Trp34]NPY challenge measured after 2 hrs; assay type: functional; how it was run: as §1

Chain of Neuropeptide Y receptor type 4 (P50391 whole entry): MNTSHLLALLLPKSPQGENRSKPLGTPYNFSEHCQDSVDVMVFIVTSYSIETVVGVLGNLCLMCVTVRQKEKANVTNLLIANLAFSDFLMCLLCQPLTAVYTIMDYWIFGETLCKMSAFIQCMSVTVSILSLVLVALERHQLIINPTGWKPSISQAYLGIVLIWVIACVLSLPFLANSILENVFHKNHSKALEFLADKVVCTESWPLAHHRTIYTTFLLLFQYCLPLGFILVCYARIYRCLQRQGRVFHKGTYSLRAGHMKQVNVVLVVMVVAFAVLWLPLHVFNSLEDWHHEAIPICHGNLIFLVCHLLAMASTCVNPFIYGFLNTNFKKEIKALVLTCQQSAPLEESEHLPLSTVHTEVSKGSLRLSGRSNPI

C[C@@H]1NC(c2cc(C#N)ccn2)=N[C@@]1(c1ccc(F)cc1)c1ccc(F)nc1
Activity [1]: inactive | Cmax [2]: 12 µM | Activity [3]: Non-toxic | Activity [4]: 28% | Activity [5]: 29% | Activity [6]: 50% | Activity [7]: 46% | Activity [8]: -32% | Activity [9]: 7% | Cmax [10]: 25 µM | inhibition in vivo at 0.3 mg/kg [11]: 54% | logD [12]: 3.2 | CLhep predicted [13]: 18 mL/min/kg | concentration at 2 h [14]: 2600 nM | Drug uptake [15]: 7 nmol/g | Drug uptake [16]: 0.21 µM | Kp at 2 h [17]: 2.7 | IC50 [18]: > 10 µM | IC50 [19]: > 10 µM | IC50 [20]: > 10 µM | clearance [21]: 20 mL/min/kg | Vd [22]: 6.2 L/kg | AUC(0-inf) [23]: 1.8 µM·h | Cmax [24]: 500 nM | clearance [25]: 8 mL/min/kg | Vd [26]: 4.4 L/kg | AUC(0-inf) [27]: 4.6 µM·h | bioavailability [28]: 77% | Cmax [29]: 590 nM | bioavailability [30]: 76% | inhibition in vivo at 1 mg/kg [31]: 93% | Activity [32]: Active | Activity [33]: Active | inhibition in vivo at 0.1 mg/kg [34]: 5%
